# Test results reported in ChEMBL document CHEMBL1138845, “Design of non-nucleoside inhibitors of HIV-1 reverse transcriptase with improved drug resistance properties. 2” (J Med Chem, 2004).
# Legend:
# [1] = tested on: MT4; test: Inhibitory concentration against wild type human immunodeficiency virus type 1 was determined by MT-4 assay; assay type: functional, cell-based
# [2] = tested on: HeLa; test: Inhibitory concentration against human immunodeficiency virus type 1 (with K103N/V108I resistant mutation) was determined in HeLa-CD4 MAGI assay; assay type: functional, cell-based
# How it was run: (§1)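 Tested against a panel of recombinant, isogenic HIV-1 viruses, wild type and NNRTI-resistant strains carrying engineered single or double RT mutations. The readout was IC50.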
# [3] = tested on: MT4; test: Ratio of cytotoxic concentration to that of inhibitory concentration as selectivity index was determined by MT-4 assay; assay type: functional, Homo sapiens
# How it was run: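 Index is the IC50 in uninfected MT4 cells divided by the antiviral IC50 in MT4 cells infected with wild-type HIV-1 or the nevirapine-resistant strain carrying RT mutation Y181C.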
# [4] = tested on: HeLa; test: Inhibitory concentration against human immunodeficiency virus type 1 (with Y188C resistant mutation) was determined in HeLa-CD4 MAGI assay; assay type: functional, cell-based; how it was run: as §1
# [5] = tested on: MT4; test: Inhibitory concentration against nevirapine resistant strain (with Y181C mutation in HIV-1 RT gene) of human immunodeficiency virus type 1 was determined by MT-4 assay; assay type: functional, cell-based
# [6] = tested on: HeLa; test: Inhibitory concentration against human immunodeficiency virus type 1 (with V106A/Y181C resistant mutation) was determined in HeLa-CD4 MAGI assay; assay type: functional, cell-based; how it was run: as §1
# [7] = tested on: HeLa; test: Inhibitory concentration against human immunodeficiency virus type 1 (with Y181C resistant mutation) was determined in HeLa-CD4 MAGI assay; assay type: functional, cell-based; how it was run: as §1
# [8] = tested on: HeLa; test: Inhibitory concentration against human immunodeficiency virus type 1 (with K103N resistant mutation) was determined in HeLa-CD4 MAGI assay; assay type: functional, cell-based; how it was run: as §1
# [9] = tested on: HeLa; test: Inhibitory concentration against human immunodeficiency virus type 1 (with K103N/Y181C resistant mutation) was determined in HeLa-CD4 MAGI assay; assay type: functional, cell-based; how it was run: as §1
# [10] = tested on: HeLa; test: Inhibitory concentration against human immunodeficiency virus type 1 (with K103N/G190A resistant mutation) was determined in HeLa-CD4 MAGI assay; assay type: functional, cell-based; how it was run: as §1
# [11] = tested on: Human immunodeficiency virus 1; test: Inhibitory concentration against wild type human immunodeficiency virus type 1 was determined by recombinant virus assay; assay type: functional, organism-based
# How it was run: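 Isogenic recombinant HIV-1 carrying wild-type RT, tested in parallel with a panel of NNRTI-resistant RT mutants built on the same background; activity reported as IC50.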
# [12] = tested on: HeLa; test: Inhibitory concentration against human immunodeficiency virus type 1 (with G190A resistant mutation) was determined in HeLa-CD4 MAGI assay; assay type: functional, cell-based; how it was run: as §1
# [13] = tested on: HeLa; test: Inhibitory concentration against human immunodeficiency virus type 1 (with V108I resistant mutation) was determined in HeLa-CD4 MAGI assay; assay type: functional, cell-based; how it was run: as §1
# [14] = tested on: HeLa; test: Inhibitory concentration against human immunodeficiency virus type 1 (with V108I/Y181C resistant mutation) was determined in HeLa-CD4 MAGI assay; assay type: functional, cell-based; how it was run: as §1
# [15] = tested on: HeLa; test: Inhibitory concentration against human immunodeficiency virus type 1 (with V106A resistant mutation) was determined in HeLa-CD4 MAGI assay; assay type: functional, cell-based; how it was run: as §1
SMILES,IC50 [1] [nM],IC50 [2] [nM],Ratio [3],IC50 [4] [nM],IC50 [5] [nM],IC50 [6] [nM],IC50 [7] [nM],IC50 [8] [nM],IC50 [9] [nM],IC50 [10] [nM],IC50 [11] [nM],IC50 [12] [nM],IC50 [13] [nM],IC50 [14] [nM],IC50 [15] [nM]
CCCc1c(O)nc2ccc(Cl)cc2c1OCC1CCC1,72,> 2000,>40000,16,390,630,> 2000,980,> 2000,1300,36,15,77,600,124
CCCc1c(O)nc2ccc(Br)cc2c1OC1CCCC1,120,> 2000,>40000,9,1700,> 2000,> 2000,> 2000,> 2000,> 2000,49,32,120,520,430
CCCc1c(O)nc2ccc(Cl)cc2c1OCC1CC1,1100,> 2000,>40000,89,8300,> 2000,210,> 2000,> 2000,> 2000,120,49,200,1700,630
CCCc1c(OC2CCCCC2)c2cc(Cl)ccc2[nH]c1=O,58,~2000,>5000,12,760,1100,470,> 2000,> 2000,1000,32,54,180,900,980
CCC(C)c1c(O)nc2ccc(Cl)cc2c1OC1CCCC1 (stereo not given),9,> 2000,>40000,670,290,~2000,320,970,> 2000,> 2000,9.3,~2000,1100,> 2000,> 2000
Cc1c(O)nc2ccc(F)cc2c1OCC1CCC1,990,> 2000,>8000,840,3900,> 2000,> 2000,> 2000,> 2000,> 2000,610,250,1700,> 2000,> 2000
CCOc1c(O)nc2ccc(Cl)cc2c1OCC1CCC1,290,> 2000,>8000,390,2090,> 2000,> 2000,> 2000,> 2000,> 2000,340,170,890,> 2000,> 2000
CCC(C)C#COc1c(C(C)C)c(O)nc2ccc(F)cc12 (stereo not given),17,> 2000,>6500,21,32,130,84,540,640,230,28,21,110,140,420
CCCc1c(O)nc2ccc(F)c([N+](=O)[O-])c2c1OCC1CCC1,1200,> 2000,>8000,250,1800,1000,> 2000,> 2000,> 2000,> 2000,1100,540,~1000,> 2000,> 2000
